hERG rescue – shields human hERG channel from block by proarrhythmic agents; Q12809; CHO-hERG, FluxOR thallium flux, dofetilide IC70 present; activation (rescue from dofetilide block), less the hit threshold, % at 10 µM; 310,000 tested, 0.51% active;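 active = activation above the mean of controls blocked by dofetilide plus 5 SD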;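 note: thallium influx through hERG after potassium depolarization seen as dye fluorescence rise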
Target sequence (Q12809 whole entry, looked up): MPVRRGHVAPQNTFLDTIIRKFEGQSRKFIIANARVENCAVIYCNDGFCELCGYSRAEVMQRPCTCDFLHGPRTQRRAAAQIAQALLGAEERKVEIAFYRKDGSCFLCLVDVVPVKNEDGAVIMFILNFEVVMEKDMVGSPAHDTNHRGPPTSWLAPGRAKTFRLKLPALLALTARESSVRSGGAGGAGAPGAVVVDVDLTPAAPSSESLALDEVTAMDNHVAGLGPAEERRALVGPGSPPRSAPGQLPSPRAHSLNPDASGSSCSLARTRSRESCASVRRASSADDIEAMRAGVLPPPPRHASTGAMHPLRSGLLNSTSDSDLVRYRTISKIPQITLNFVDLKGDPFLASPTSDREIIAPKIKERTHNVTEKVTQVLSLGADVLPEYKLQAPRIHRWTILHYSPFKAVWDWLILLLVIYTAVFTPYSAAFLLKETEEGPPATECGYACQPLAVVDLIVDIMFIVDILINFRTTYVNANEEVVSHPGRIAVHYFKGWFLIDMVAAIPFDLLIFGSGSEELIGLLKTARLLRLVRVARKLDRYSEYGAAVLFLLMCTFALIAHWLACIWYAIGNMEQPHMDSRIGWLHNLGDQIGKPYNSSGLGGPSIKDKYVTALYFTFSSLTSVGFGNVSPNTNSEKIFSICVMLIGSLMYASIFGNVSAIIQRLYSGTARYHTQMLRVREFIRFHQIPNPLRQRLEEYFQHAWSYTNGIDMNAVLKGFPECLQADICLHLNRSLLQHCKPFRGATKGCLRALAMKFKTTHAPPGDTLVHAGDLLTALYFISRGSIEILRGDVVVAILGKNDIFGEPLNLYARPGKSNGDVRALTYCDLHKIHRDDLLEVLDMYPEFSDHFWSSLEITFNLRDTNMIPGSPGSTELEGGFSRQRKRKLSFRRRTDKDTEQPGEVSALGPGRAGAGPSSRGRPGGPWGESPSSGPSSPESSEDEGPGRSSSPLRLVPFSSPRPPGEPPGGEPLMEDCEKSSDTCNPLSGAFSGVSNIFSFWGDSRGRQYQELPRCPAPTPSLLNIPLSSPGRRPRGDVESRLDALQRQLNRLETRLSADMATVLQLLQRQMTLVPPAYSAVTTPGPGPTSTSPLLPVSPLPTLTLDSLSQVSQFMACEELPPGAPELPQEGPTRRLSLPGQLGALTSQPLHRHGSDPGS
KCNK3 block – human KCNK3 channel inhibition, primary screen; CHO-KCNK3 thallium flux, FluxOR fluorescence; active compounds read low; B-score at 10 µM; 340,000 tested, 0.84% active; AID 602410;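 active = B-score under library mean minus 4 SD, starting fluorescence ratio at most library mean plus 5 SD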;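 note: more negative B-score means stronger inhibition of thallium flux through KCNK3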
KCNQ1 block – human KCNQ1 channel inhibition | P51787 | CHO-K1 KCNQ1, FluxOR thallium flux fluorescence; active compounds read high | B-score at 10 µM | 310,000 tested, 1.3% active;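 active = compounds whose thallium flux B-score, printed positive for inhibition, exceeds three library SD while starting fluorescence stays within three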;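 note: channel opened by potassium depolarization with thallium stimulus after 20 min compound exposure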
KCNQ1 pot – human KCNQ1 channel potentiation or activation; B-score at 10 µM; 310,000 tested, 0.35% active; CHO-K1 KCNQ1, thallium flux FluxOR fluorescence; active compounds read high;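 active = fluorescence ratio B-score, a plate-corrected score, at least three library SD, with initial intensity B-score within 5 SD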
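assay system = KCNQ1-transfected CHO-K1 cells | medium = assay buffer with matched DMSO | probe or stimulus = depolarizing K+/Tl+ stimulus, K2SO4 and Tl2SO4 each 12.5 mM in 5x stock | dosing = single dose | incubation = dye 90 min, compound 20 min, room temperature | detection = kinetic FluxOR fluorescence, 10 s baseline plus 110 s post-stimulus | evaluation = ratio B score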
KCNK9 inh – human KCNK9 channel inhibition. Q9NPC2. HEK293 KCNK9, FluxOR thallium flux fluorescence; active compounds read low. B-score at 10 µM. 310,000 tested, 1.2% active;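 active = ratio B-score over 3 SD below the library mean, with starting fluorescence within 5 SD of its mean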;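 note: negative B-score means less thallium flux so channel inhibition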
Kir21 inh – blocks the mouse Kir2.1 inward-rectifier potassium channel; B-score at 10 µM; P35561; 310,000 tested, 0.85% active; HEK293-Kir2.1, FluxOR thallium flux fluorescence; active compounds read low;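 active = fluorescence ratio B-score at or below minus 3 SD of library scores, with starting-brightness B-score within 2 SD, cut at about -4.2 in these data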;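 note: channel flux triggered by added potassium and thallium sulfate stimulus; B-score of peak minus minimum fluorescence over baseline after thallium stimulus; more negative B-score means stronger Kir2.1 block with less thallium influx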
KCNK9 inh conf – confirmation of human KCNK9 potassium channel inhibitors. shares compounds with KCNK9 inh. HEK293 KCNK9 cells, FluxOR thallium flux fluorescence. inhibition, % at 10 µM. 4,900 tested, 43% active;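 active = thallium signal inhibited by more than 5 SD of the compound-free buffer control wells, on both duplicate plates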;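 note: 0% = assay buffer control wells without compound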
Kir21 sel – mouse Kir2.1 off-target activity of KCNK9 modulators. 4,900 tested, 4% active. Kir2.1 cells, FluxOR thallium flux fluorescence. inhibition, % at 10 µM. shares compounds with KCNK9 inh;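 active = thallium signal drop more than 5 SD beyond the mean of the no-compound control wells, seen in both duplicate plates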;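 note: signal is fluorescence rise after thallium addition divided by baseline fluorescence; plate controls were assay buffer only for no effect and full block by chlorpromazine control for full effect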
KCNK9 uninduced – non-induced cell nonspecific activity of KCNK9 modulators. non-induced KCNK9-HEK293, FluxOR thallium flux. 4,900 tested, 40% active. inhibition, % at 10 µM. AID 492997. shares compounds with KCNK9 inh;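 active = thallium signal drop beyond 5 SD of the untreated control mean, on both duplicate plates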;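 note: plate controls were buffer only IC0 wells for no effect and SID17386958 at its maximal inhibitory level for full effect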
* marks the source's active call; other numbers are inactive results. The list is not random: actives were taken first. Their share in the collection is about 3.7%.

O=C1OC(Oc2ccccc2)(c2ccccc2)c2ccccc21 (stereo unspecified) was read as hERG rescue -16, KCNK3 block inactive, KCNQ1 block inactive, KCNQ1 pot inactive, KCNK9 inh -10*, Kir21 inh -0.24, KCNK9 inh conf 52%*, Kir21 sel inactive and KCNK9 uninduced 48%*.
`O=C(NC1CCCCC1)C1CC(=O)N(c2cccc([N+](=O)[O-])c2)C1` (stereo unspecified) gave hERG rescue -19, KCNK3 block inactive, KCNQ1 block inactive, KCNQ1 pot inactive, KCNK9 inh inactive and Kir21 inh 0.05.
Screening Cc1cc(=O)[nH]c(SCC(=O)Nc2cc(S(=O)(=O)N(C)C)ccc2Cl)n1 returned hERG rescue -11, KCNK3 block inactive, KCNQ1 block inactive, KCNQ1 pot inactive, KCNK9 inh inactive and Kir21 inh 0.85.
Screening O=C(CN1CCCCCC1)N/N=C/c1cccc(Cl)c1Cl returned hERG rescue -2, KCNK3 block inactive, KCNQ1 block inactive, KCNQ1 pot inactive, KCNK9 inh inactive and Kir21 inh -2.
Screening Cc1csc2sc(-c3ccnc(SCC(=O)NCc4ccccc4)n3)c(C)c12 returned hERG rescue -10, KCNK3 block inactive, KCNQ1 block inactive, KCNQ1 pot inactive, KCNK9 inh -9.2*, Kir21 inh 1.9, KCNK9 inh conf inactive, Kir21 sel inactive and KCNK9 uninduced 32%*.
O=[N+]([O-])c1ccc(N/N=C/c2sc(N3CCOCC3)nc2-c2ccccc2)c(S(=O)(=O)Nc2ccccc2Cl)c1 was read as KCNK3 block inactive.
For Cc1cccc2c1N(C(=O)c1ccco1)C(C)(C)c1ssc(=S)c1-2 the results were hERG rescue -7, KCNK3 block inactive, KCNQ1 block inactive, KCNQ1 pot inactive, KCNK9 inh inactive and Kir21 inh 0.05.
Cc1cccc(C(=O)OCC(=O)NC(C)CCc2ccccc2)c1O (stereo unspecified) was read as hERG rescue -4, KCNK3 block inactive, KCNQ1 block inactive, KCNQ1 pot inactive, KCNK9 inh inactive and Kir21 inh -0.06.
Screening CCN(CC)C(=O)c1cn(CCC#N)nc1-c1ccc(F)cc1 returned hERG rescue 0, KCNK3 block inactive, KCNQ1 block inactive, KCNQ1 pot inactive, KCNK9 inh inactive and Kir21 inh -0.71.
`Cc1ccc(N(C)C(=O)c2ccc3c(Cl)c4c(nc3c2)CCC4)cc1C` gave hERG rescue -18, KCNK3 block inactive, KCNQ1 block inactive, KCNQ1 pot inactive, KCNK9 inh inactive, Kir21 inh -2.2, KCNK9 inh conf inactive, Kir21 sel inactive and KCNK9 uninduced inactive.
`CCC(C(=O)Nc1nc(C)c(C(=O)OC)s1)c1ccccc1` (stereo unspecified) gave hERG rescue -13, KCNK3 block inactive, KCNQ1 block inactive, KCNQ1 pot inactive, KCNK9 inh -9.4*, Kir21 inh -1.4, KCNK9 inh conf 30%*, Kir21 sel inactive and KCNK9 uninduced 26%*.
Screening Cc1ccc(-c2nnc(N3CCCCC3)c3ccccc23)cc1S(=O)(=O)NCC1CCCO1 (stereo unspecified) returned hERG rescue -20, KCNK3 block inactive, KCNQ1 block inactive, KCNQ1 pot inactive, KCNK9 inh -12*, Kir21 inh -0.26, KCNK9 inh conf inactive, Kir21 sel inactive and KCNK9 uninduced inactive.
Screening CCC(c1ccccc1)c1nnc(NC(=O)c2ccco2)s1 (stereo unspecified) returned hERG rescue -10, KCNK3 block inactive, KCNQ1 block inactive, KCNQ1 pot inactive, KCNK9 inh -8.7*, Kir21 inh -0.12, KCNK9 inh conf inactive, Kir21 sel inactive and KCNK9 uninduced inactive.
Screening CCN(CC)C(=O)[C@H]1C[C@H](CC(=O)NCCCOC)C(=O)N2CCc3c([nH]c4cc(CCC(=O)N(C)C)ccc34)[C@]12C returned KCNK3 block inactive.
For O=C(NC(NNc1ccc([N+](=O)[O-])cc1)(C(F)(F)F)C(F)(F)F)c1ccccc1Cl the results were hERG rescue -9, KCNK3 block inactive, KCNQ1 block inactive, KCNQ1 pot inactive, KCNK9 inh inactive and Kir21 inh 0.96.
`CCN1CCN(CC(=O)n2c3c(c4ccccc42)CC(C)CC3)CC1` (stereo unspecified) gave hERG rescue -7, KCNK3 block inactive, KCNQ1 block inactive, KCNQ1 pot inactive, KCNK9 inh inactive and Kir21 inh -1.3.
Screening Cc1cc(C)nc(NC(=O)c2cc(-c3ccc4c(c3)OCO4)nc3ccccc23)c1 returned hERG rescue -25, KCNK3 block inactive, KCNQ1 block inactive, KCNQ1 pot inactive, KCNK9 inh inactive, Kir21 inh 2.1, KCNK9 inh conf inactive, Kir21 sel inactive and KCNK9 uninduced inactive.
Screening N#CC1=C(N)C(C#N)(C#N)C(c2cccnc2)C2CCCC=C12 (stereo unspecified) returned hERG rescue -8, KCNQ1 block inactive, KCNQ1 pot inactive, KCNK9 inh inactive and Kir21 inh -0.57.
C=CCN1CCc2nc(N)sc2CC1 was read as KCNK3 block inactive.
`COc1ccc2cc(C(=O)C3CCCN(C(=O)CCc4ccccn4)C3)ccc2c1` (stereo unspecified) gave hERG rescue -21, KCNK3 block inactive, KCNQ1 block inactive, KCNQ1 pot inactive, KCNK9 inh inactive, Kir21 inh 2.5, KCNK9 inh conf inactive, Kir21 sel inactive and KCNK9 uninduced inactive.
CN(C)CCN(Cc1ccccc1)c1ccnc(N(C)C)c1C#N was read as hERG rescue -11, KCNK3 block inactive, KCNQ1 block inactive, KCNQ1 pot inactive, KCNK9 inh inactive and Kir21 inh -2.8.
`CCn1c(CSCc2ccc(F)cc2)nnc1SCC(=O)NCc1ccccc1` gave hERG rescue -7, KCNK3 block inactive, KCNQ1 block inactive, KCNQ1 pot inactive, KCNK9 inh inactive and Kir21 inh -2.1.

Compound activity as filed in PubChem BioAssay.
